# Test results reported in ChEMBL document CHEMBL4811308, “Design, synthesis and broad spectrum antibreast cancer activity of diarylindoles via induction of apoptosis in aggressive breast cancer cells” (Bioorg Med Chem, 2021).
# Key:
# Format in all cases: organism-based
# [1] = Acute toxicity in Swiss albino mouse assessed as absolute kidney weight at 5 to 300 mg/kg, po administered once and observed for 7 days; conditions: in vivo, 168 h, dose 5-300 mg/kg, time 7 day
# Procedure, shortened: (§1)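 Acute oral toxicity per OECD guideline 423; mice 20–25 g, 3 male + 3 female per group, acclimatized 7 days at 22 ± 5 °C, 12 h light/dark. Compound dissolved in minimal DMSO, diluted in 0.7% CMC, single oral dose of 5, 50 or 300 mg/kg; controls given vehicle only. Clinical signs checked hourly on dosing day, then daily. Samples and body weights taken on day 7.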
# [2] = Acute toxicity in Swiss albino mouse assessed as protein level at 5 mg/kg, po administered once and observed for 7 days (reference value: 2.01 +/- 0.11 mg/ml); conditions: in vivo, 168 h, time 7 day
# [3] = Acute toxicity in Swiss albino mouse assessed as creatinine level at 300 mg/kg, po administered once and observed for 7 days (reference value: 0.11 +/- 0.03 mg/dL); conditions: in vivo, 168 h, time 7 day
# [4] = Acute toxicity in Swiss albino mouse assessed as WBC level at 300 mg/kg, po administered once and observed for 7 days (reference value: 8.55 +/- 2.71 /mm3); conditions: in vivo, 168 h, time 7 day
# [5] = Acute toxicity in Swiss albino mouse assessed as albumin at 5 mg/kg, po administered once and observed for 7 days (reference value: 1.62 +/- 0.09 g/dl); conditions: in vivo, 168 h, time 7 day
# [6] = Acute toxicity in Swiss albino mouse assessed as RBC level at 300 mg/kg, po administered once and observed for 7 days (reference value: 9.21 +/- 0.32 /mm3); conditions: in vivo, 168 h, time 7 day
# [7] = Acute toxicity in Swiss albino mouse assessed as SGOT level at 50 mg/kg, po administered once and observed for 7 days (reference value: 22.94 +/- 4.04 U/L); conditions: in vivo, 168 h, time 7 day
# [8] = Acute toxicity in Swiss albino mouse assessed as ALP level at 50 mg/kg, po administered once and observed for 7 days (reference value: 123.22 +/- 16.04 U/L); conditions: in vivo, 168 h, time 7 day
# [9] = Acute toxicity in Swiss albino mouse assessed as relative brain weight at 5 to 300 mg/kg, po administered once and observed for 7 days; conditions: in vivo, 168 h, dose 5-300 mg/kg, time 7 day; procedure, shortened: as §1
# [10] = Acute toxicity in Swiss albino mouse assessed as body weight at 300 mg/kg, po administered once and observed for 7 days (reference value: 22.75 +/- 0.93 gm); conditions: in vivo, 168 h, time 7 day
# [11] = Acute toxicity in Swiss albino mouse assessed as protein level at 300 mg/kg, po administered once and observed for 7 days (reference value: 2.01 +/- 0.11 mg/ml); conditions: in vivo, 168 h, time 7 day
# [12] = Acute toxicity in Swiss albino mouse assessed as relative lungs weight at 5 to 300 mg/kg, po administered once and observed for 7 days; conditions: in vivo, 168 h, dose 5-300 mg/kg, time 7 day; procedure, shortened: as §1
# [13] = Acute toxicity in Swiss albino mouse assessed as creatinine level at 5 mg/kg, po administered once and observed for 7 days (reference value: 0.11 +/- 0.03 mg/dL); conditions: in vivo, 168 h, time 7 day
# [14] = Acute toxicity in Swiss albino mouse assessed as ALP level at 300 mg/kg, po administered once and observed for 7 days (reference value: 123.22 +/- 16.04 U/L); conditions: in vivo, 168 h, time 7 day
# [15] = Acute toxicity in Swiss albino mouse assessed as absolute brain weight at 5 to 300 mg/kg, po administered once and observed for 7 days; conditions: in vivo, 168 h, dose 5-300 mg/kg, time 7 day; procedure, shortened: as §1
# [16] = Acute toxicity in Swiss albino mouse assessed as SGOT level at 5 mg/kg, po administered once and observed for 7 days (reference value: 22.94 +/- 4.04 U/L); conditions: in vivo, 168 h, time 7 day
Structure (SMILES),Activity [1],Activity [2] [mg/mL],Activity [3] [mg/dL],Activity [4] [thousands/mm3],Activity [5] [g/dL],Activity [6] [million/mm3],Activity [7] [U/L],Activity [8] [U/L],Activity [9],Activity [10] [g],Activity [11] [mg/mL],Activity [12],Activity [13] [mg/dL],Activity [14] [U/L],Activity [15],Activity [16] [U/L]
COc1ccc2c(c1)c(Cc1ccc(OC(C)CN(C)C)cc1)c(-c1cc(OC)c(OC)c(OC)c1)n2Cc1ccc(OC(C)CN(C)C)cc1 (configuration not stated),Non-Toxic,1.57,0.14,5.6,1.48,7.96,33.28,84.85,Non-Toxic,22.75,1.66,Non-Toxic,0.12,74.12,Non-Toxic,28.86
COc1ccc2c(c1)c(Cc1ccc(OCCN(C)C)cc1)c(-c1cc(OC)c(OC)c(OC)c1)n2Cc1ccc(OCCN(C)C)cc1,Non-Toxic,1.61,0.15,5.53,1.52,9.45,21.92,106.88,Non-Toxic,21.88,1.93,Non-Toxic,0.12,98.7,Non-Toxic,22.11
